Consider eight molecules from ChEMBL document CHEMBL1138356, “Design and synthesis of human immunodeficiency virus entry inhibitors: sulfonamide as an isostere for the alpha-ketoamide group” (J Med Chem, 2007).

Data set [1] has as its system Human immunodeficiency virus. Description: Antiviral activity against HIV 584.000241 by viral replication assay. It is filed as functional, organism-based. Particulars: Human immunodeficiency virus 1.
Data set [2] deals with Human immunodeficiency virus. Description: Antiviral activity against HIV 584.000063P1B by viral replication assay. It is filed as functional, organism-based. Particulars: Human immunodeficiency virus 1.
The test system of data set [3] is Human immunodeficiency virus 1. Description: Antiviral activity against HIV1 pseudovirus in U87 cells expressing CD4 and CCR5 after 72 hrs by M33 pseudotyped assay. It is filed as functional, organism-based, U-87MG ATCC. As to conditions: Human immunodeficiency virus 1, U-87 MG. The method in brief: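 M33 pseudotyped viral attachment assay giving IC50 values. Specificity for HIV was judged by counter-screening against AMLV-pseudotyped virus at concentrations above 100× the M33 IC50.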

The subject of data set [4] is Human immunodeficiency virus. Description: Antiviral activity against HIV 584.000030 by viral replication assay. It is filed as functional, organism-based. As to conditions: Human immunodeficiency virus 1.
For data set [5], the system named is Human immunodeficiency virus. The experiment in a line: Antiviral activity against HIV 584.000088 by viral replication assay. The class given is functional, organism-based. Particulars: Human immunodeficiency virus 1.
Data set [6] relates to Human immunodeficiency virus. The experiment in a line: Antiviral activity against HIV 589.000049 by viral replication assay. It is filed as functional, organism-based. As to conditions: Human immunodeficiency virus 1.
For data set [7], the system named is Human immunodeficiency virus. The experiment in a line: Antiviral activity against HIV 584.000058 by viral replication assay. It is filed as functional, organism-based. Particulars: Human immunodeficiency virus 1.
The test system of data set [8] is Human immunodeficiency virus. The experiment in a line: Antiviral activity against HIV 589.000821 by viral replication assay. Particulars: Human immunodeficiency virus 1. It is filed as functional, organism-based.
Data set [9] has as its system Human immunodeficiency virus. The experiment in a line: Antiviral activity against HIV 584.000039 by viral replication assay. The class given is functional, organism-based. Particulars: Human immunodeficiency virus 1.
Data set [10] in a line: Cytotoxicity against human U87 cells expressing CD4 and CXCR4. It is filed as cell-based, U-87MG ATCC.
Data set [11] relates to Human immunodeficiency virus. The experiment in a line: Antiviral activity against HIV 584.000016 by viral replication assay. As to conditions: Human immunodeficiency virus 1.
In data set [12] the test system is Human immunodeficiency virus. Description: Antiviral activity against HIV 589.000033 by viral replication assay. It is filed as functional, organism-based. Particulars: Human immunodeficiency virus 1.
The subject of data set [13] is Human immunodeficiency virus. The experiment in a line: Antiviral activity against HIV 208.000923 by viral replication assay. It is filed as functional, organism-based. As to conditions: Human immunodeficiency virus 1.
Data set [14] relates to Human immunodeficiency virus. Description: Antiviral activity against HIV 584.000220 by viral replication assay. The class given is functional, organism-based. As to conditions: Human immunodeficiency virus 1.

A word on the IC50: it is the concentration that gives 50% inhibition. A high value points to weaker potency in that assay. Broadly, the CC50 is the concentration at which the toxic effect on the cells reaches its halfway point. The low end stands for greater toxicity to the cells, the high end for lower toxicity to the cells.

Turning to `COc1ccnc2[nH]cc(C(=O)C(=O)N3CCN(C(=O)c4ccccc4)C[C@H]3C)c12`, the IC50 in [1] was 0.118 µM; in data set [2], 0.037 µM; in [3] it was 0.008 µM; in data set [4], 0.031 µM; in data set [5], 0.014 µM; in [6], 0.006 µM. Further, the IC50 was determined as 0.058 µM in [7]; 2.8 µM in data set [8]; 0.4 µM in data set [9]; 0.04 µM in [11]; 0.028 µM in data set [12]; 1.4 µM in data set [13]. 0.004 µM corresponded to half-maximal inhibition in data set [14] (IC50). In data set [10], this molecule yielded a CC50 of over 40 µM.

For the molecule `CC1CN(C(=O)c2ccccc2)CCN1S(=O)(=O)c1c[nH]c2c(-n3ccnn3)nccc12` (racemic), the IC50 came to 0.008 µM in data set [1]; 0.46 µM in data set [2]; 0.054 µM in data set [3]; 0.267 µM in data set [4]; 0.116 µM in data set [5]; 0.046 µM in data set [6]. Also, the IC50 worked out at 1.4 µM in data set [7]; 0.33 µM in [8]; 1.8 µM in [9]; 0.513 µM in data set [11]; 0.492 µM in [12]; 0.465 µM in data set [13]. It took 0.002 µM to reach half-maximal inhibition in [14] (IC50). In addition, in [10], the 50% cytotoxic concentration (CC50) was over 40 µM.

Molecule `CC1CN(C(=O)c2ccc3[nH]ccc3c2)CCN1S(=O)(=O)c1c[nH]c2ncccc12` (racemic) came in with an IC50 in data set [3] of 4.6 µM. Besides, the CC50 in data set [10] was over 40 µM.

Turning to `CC1CN(C(=O)c2cccs2)CCN1S(=O)(=O)c1c[nH]c2ncccc12` (racemic), half-maximal inhibition in data set [3] (IC50) was put at 4.6 µM. In addition, the CC50 in data set [10] was over 40 µM.

`CC1CN(C(=O)c2ccc3occc3c2)CCN1S(=O)(=O)c1c[nH]c2ncccc12` (racemic): the IC50 in [3] is 10 µM. Moreover, the half-maximal cytotoxic concentration (CC50) in data set [10] was over 40 µM.

On to `Cc1ccc(C(=O)N2CCN(S(=O)(=O)c3c[nH]c4ncccc34)C(C)C2)cc1` (racemic), for which, in data set [3], the IC50 was found to be 12.4 µM. In data set [10], this molecule yielded a CC50 of over 40 µM.

In turn, `CC1CN(C(=O)c2ccc3scnc3c2)CCN1S(=O)(=O)c1c[nH]c2ncccc12` (racemic) came in with an IC50 in data set [3] of 12.6 µM. For the same molecule, the CC50 in [10] is over 40 µM.

`CC1CN(C(=O)c2cnc3ccccc3n2)CCN1S(=O)(=O)c1c[nH]c2ncccc12` (racemic): the IC50 in [3] stood at 5.4 µM. Moreover, in data set [10], the CC50 is over 40 µM.
